Data taken from ChEMBL document CHEMBL3351600, “Sulfur, selenium and tellurium pseudopeptides: synthesis and biological evaluation” (Bioorg Med Chem, 2014).

Legend:
[1] = system: CAKI-1; test: Growth inhibition of human CAKI-1 cells after 48 hrs; type: functional; details: CAKI-1, 48 h
Summary of the method: (§1)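 NCI-60 human tumour cell line panel screen run at the US National Cancer Institute under its standard cytotoxicity protocol. It covers leukaemia, NSCLC, colon, CNS, melanoma, ovarian, renal, prostate and breast lines. An initial single-dose test was followed by five-dose testing with 48 h compound exposure.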

[2] = Growth inhibition of human RXF393 cells after 48 hrs; type: functional; details: RXF 393, 48 h; summary of the method: as §1
[3] = Growth inhibition of human UO31 cells after 48 hrs; type: functional; details: UO-31, 48 h
Summary of the method: (§2)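 Run by the NCI 58-cell-line screen under its standard cytotoxicity protocol. Compounds were first tested at a single dose, then at five doses. Cells were exposed to compound for 48 h.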

[4] = system: DU-145; test: Growth inhibition of human DU145 cells after 48 hrs; type: functional; details: DU-145, 48 h; summary of the method: as §1
[5] = Growth inhibition of human Hs 578T cells after 48 hrs; type: functional; summary of the method: as §1
[6] = Growth inhibition of human LOXIMVI cells after 48 hrs; type: functional; details: LOX IMVI; summary of the method: as §1
[7] = Octanol-water partition coefficient, log P of the compound by HPLC analysis; type: physicochemical
Summary of the method: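 Lipophilicity was measured by reversed-phase HPLC on a Nucleosil C18 column with isocratic water/methanol (3:1) at 0.5 ml/min and UV detection at 230 and 245 nm. Dead time was set with thiourea (t0 0.728 min). Retention factor was k = (tR − t0)/t0, and log P came from a calibration against at least six reference compounds.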

[8] = system: Saccharomyces cerevisiae; test: Antimicrobial activity against Saccharomyces cerevisiae assessed as inhibition at 20 ug/6 mm disk after 1 to 2 days by agar diffusion assay; type: functional
Summary of the method: (§3)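 Standard agar diffusion: 6-mm paper disks loaded with 20 µg of compound were placed on inoculated plates. Inhibition-zone diameter (mm) was read after 1 and 2 days of growth.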

[9] = system: Staphylococcus aureus; test: Antimicrobial activity against Staphylococcus aureus assessed as inhibition at 20 ug/6 mm disk after 1 to 2 days by agar diffusion assay; type: functional; summary of the method: as §3
[10] = system: Escherichia coli; test: Antimicrobial activity against Escherichia coli tolC assessed as inhibition at 20 ug/6 mm disk after 1 to 2 days by agar diffusion assay; type: functional; summary of the method: as §3
[11] = system: HL-60(TB); test: Growth inhibition of human HL-60(TB) cells after 48 hrs; type: functional; details: HL-60, 48 h; summary of the method: as §1
[12] = Growth inhibition of human RPMI8226 cells after 48 hrs; type: functional; details: RPMI-8226, 48 h; summary of the method: as §1
[13] = system: A549; test: Growth inhibition of human A549/ATCC cells after 48 hrs; type: functional; details: A549, 48 h; summary of the method: as §1
[14] = system: HOP-62; test: Growth inhibition of human HOP62 cells after 48 hrs; type: functional; details: HOP-62, 48 h; summary of the method: as §1
[15] = system: NCI-H226; test: Growth inhibition of human NCI-H226 cells after 48 hrs; type: functional; details: NCI-H226, 48 h; summary of the method: as §1
[16] = system: NCI-H23; test: Growth inhibition of human NCI-H23 cells after 48 hrs; type: functional; details: NCI-H23, 48 h; summary of the method: as §1
[17] = system: NCI-H322M; test: Growth inhibition of human NCI-H322M cells after 48 hrs; type: functional; details: read-out: pLC50 (the source's name) (converted); summary of the method: as §1
[18] = system: NCI-H460; test: Growth inhibition of human NCI-H460 cells after 48 hrs; type: functional; details: NCI-H460, 48 h; summary of the method: as §1
[19] = Growth inhibition of human COLO205 cells after 48 hrs; type: functional; details: COLO 205, 48 h; summary of the method: as §1
[20] = Growth inhibition of human HCC2998 cells after 48 hrs; type: functional; details: HCC 2998, 48 h; summary of the method: as §1
[21] = Growth inhibition of human HCT116 cells after 48 hrs; type: functional; details: HCT-116, 48 h; summary of the method: as §1
[22] = system: SW-620; test: Growth inhibition of human SW620 cells after 48 hrs; type: functional; details: SW-620, 48 h; summary of the method: as §2
[23] = system: SF-268; test: Growth inhibition of human SF268 cells after 48 hrs; type: functional; details: SF-268, 48 h; summary of the method: as §1
[24] = system: SNB-19; test: Growth inhibition of human SNB19 cells after 48 hrs; type: functional; details: SNB-19, 48 h; summary of the method: as §2
[25] = system: SNB-75; test: Growth inhibition of human SNB75 cells after 48 hrs; type: functional; details: SNB-75, 48 h; summary of the method: as §2
[26] = system: Malme-3M; test: Growth inhibition of human MALME-3M cells after 48 hrs; type: functional; summary of the method: as §1
[27] = system: SK-MEL-28; test: Growth inhibition of human SK-MEL-28 cells after 48 hrs; type: functional; details: SK-MEL-28, 48 h; summary of the method: as §1
[28] = system: SK-MEL-5; test: Growth inhibition of human SK-MEL-5 cells after 48 hrs; type: functional; details: SK-MEL-5, 48 h; summary of the method: as §2
[29] = Growth inhibition of human UACC62 cells after 48 hrs; type: functional; details: UACC-62, 48 h; summary of the method: as §2
[30] = Growth inhibition of human OVCAR4 cells after 48 hrs; type: functional; details: OVCAR-4, 48 h; summary of the method: as §1
[31] = Growth inhibition of human OVCAR8 cells after 48 hrs; type: functional; details: OVCAR-8, 48 h; summary of the method: as §1
[32] = system: SK-OV-3; test: Growth inhibition of human SKOV3 cells after 48 hrs; type: functional; details: SK-OV-3, 48 h; summary of the method: as §2
[33] = system: 786-0; test: Growth inhibition of human 786-0 cells after 48 hrs; type: functional; details: 786-0, 48 h; summary of the method: as §1
[34] = read-out: pLC50 (the source's name) (converted)

SMILES: COc1ccc(N(CC(=O)NCCC[Te]c2ccccc2)C(=O)c2ccccc2)cc1
- GI50 [1]: 2.95 µM
- LC50 [1]: > 100 µM
- TGI ([1]; read-out: pTGI (converted)): 14.8 µM
- GI50 [2]: 12 µM
- LC50 [2]: 75.9 µM
- TGI ([2]; read-out: pTGI (converted)): 30.2 µM
- GI50 [3]: 2.75 µM
- LC50 [3]: 95.5 µM
- TGI ([3]; read-out: pTGI (converted)): 11 µM
- GI50 [4]: 3.89 µM
- LC50 [4]: 64.6 µM
- TGI ([4]; read-out: pTGI (converted)): 13.8 µM
- LC50 [5]: > 100 µM
- GI50 [6]: 3.72 µM
- LC50 [6]: 100 µM
- TGI ([6]; read-out: pTGI (converted)): 14.1 µM
- logP [7]: 1.72
- diameter of the inhibition zone (DIZ) [8]: 0 mm
- diameter of the inhibition zone (DIZ) [9]: 12 mm
- diameter of the inhibition zone (DIZ) [10]: 11 mm
- GI50 [11]: 2.14 µM
- CC50 [11, 34]: > 100 µM
- TGI ([11]; read-out: pTGI (converted)): 5.75 µM
- GI50 [12]: 3.16 µM
- CC50 [12, 34]: > 100 µM
- TGI ([12]; read-out: pTGI (converted)): 19.1 µM
- GI50 [13]: 0.38 µM
- CC50 [13, 34]: 17.8 µM
- TGI ([13]; read-out: pTGI (converted)): 2.14 µM
- GI50 [14]: 2.4 µM
- CC50 [14, 34]: 18.2 µM
- TGI ([14]; read-out: pTGI (converted)): 5.37 µM
- GI50 [15]: 2.63 µM
- CC50 [15, 34]: 100 µM
- TGI ([15]; read-out: pTGI (converted)): 7.24 µM
- GI50 [16]: 3.16 µM
- CC50 [16, 34]: > 100 µM
- TGI ([16]; read-out: pTGI (converted)): 9.33 µM
- CC50 [17]: > 100 µM
- GI50 [18]: 0.537 µM
- CC50 [18, 34]: 8.71 µM
- TGI ([18]; read-out: pTGI (converted)): 2.4 µM
- GI50 [19]: 2.57 µM
- CC50 [19, 34]: > 100 µM
- TGI ([19]; read-out: pTGI (converted)): 6.03 µM
- GI50 [20]: 3.02 µM
- CC50 [20, 34]: 36.3 µM
- TGI ([20]; read-out: pTGI (converted)): 8.13 µM
- GI50 [21]: 2.57 µM
- CC50 [21, 34]: 44.7 µM
- TGI ([21]; read-out: pTGI (converted)): 10.2 µM
- GI50 [22]: 3.89 µM
- CC50 [22, 34]: 56.2 µM
- TGI ([22]; read-out: pTGI (converted)): 14.5 µM
- GI50 [23]: 3.16 µM
- CC50 [23, 34]: 66.1 µM
- TGI ([23]; read-out: pTGI (converted)): 10.7 µM
- GI50 [24]: 4.07 µM
- CC50 [24, 34]: > 100 µM
- TGI ([24]; read-out: pTGI (converted)): 58.9 µM
- GI50 [25]: 2.57 µM
- CC50 [25, 34]: 39.8 µM
- TGI ([25]; read-out: pTGI (converted)): 9.55 µM
- GI50 [26]: 16.6 µM
- CC50 [26, 34]: 72.4 µM
- TGI ([26]; read-out: pTGI (converted)): 34.7 µM
- GI50 [27]: 4.17 µM
- CC50 [27, 34]: 45.7 µM
- TGI ([27]; read-out: pTGI (converted)): 15.5 µM
- GI50 [28]: 2.4 µM
- CC50 [28, 34]: 24.5 µM
- TGI ([28]; read-out: pTGI (converted)): 6.03 µM
- GI50 [29]: 2.51 µM
- CC50 [29, 34]: 43.7 µM
- TGI ([29]; read-out: pTGI (converted)): 7.59 µM
- GI50 [30]: 12 µM
- LC50 [30]: 53.7 µM
- TGI ([30]; read-out: pTGI (converted)): 25.1 µM
- GI50 [31]: 3.02 µM
- LC50 [31]: > 100 µM
- TGI ([31]; read-out: pTGI (converted)): 8.13 µM
- GI50 [32]: 2.57 µM
- CC50 [32, 34]: 35.5 µM
- TGI ([32]; read-out: pTGI (converted)): 6.03 µM
- GI50 [33]: 5.13 µM
- LC50 [33]: 64.6 µM
- TGI ([33]; read-out: pTGI (converted)): 19.5 µM
